# Sampled rows, rich in hits. Any-hit rate of the full collection: about 2.9%.
# SENP6 block = SENP6 protease inhibitors, primary screen, biochemical, luminescence, uHTS | 1.8% of 330,000 active | Recombinant SENP6 catalytic domain, aminoluciferin luminescence | Sentrin-specific protease 6 (Homo sapiens), Q9GZR1 | inhibition, % at 10 µM;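 active means inhibition above about 50% at the single tested dose, limit read from the data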;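 further: plate controls were DMSO wells with enzyme for no effect and DMSO wells lacking enzyme for full effect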
# Target sequence (Q9GZR1 628-1112 limits assumed): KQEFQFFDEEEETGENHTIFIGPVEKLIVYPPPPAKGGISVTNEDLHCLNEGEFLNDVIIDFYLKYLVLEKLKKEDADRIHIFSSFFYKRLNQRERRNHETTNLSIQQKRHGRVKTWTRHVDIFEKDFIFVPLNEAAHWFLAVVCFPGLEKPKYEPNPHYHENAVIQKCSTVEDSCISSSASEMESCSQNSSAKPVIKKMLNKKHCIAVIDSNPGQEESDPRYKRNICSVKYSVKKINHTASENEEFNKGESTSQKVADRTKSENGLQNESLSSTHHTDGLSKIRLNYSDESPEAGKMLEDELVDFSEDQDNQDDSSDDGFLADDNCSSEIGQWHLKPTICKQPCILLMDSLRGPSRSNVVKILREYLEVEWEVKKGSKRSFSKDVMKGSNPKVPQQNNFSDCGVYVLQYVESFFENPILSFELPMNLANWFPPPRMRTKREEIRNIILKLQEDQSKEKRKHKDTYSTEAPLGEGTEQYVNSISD
# SENP8 block-1 = human SENP8 protease inhibitors, primary screen, biochemical, fluorescence, Nedd8 protein substrate, uHTS; inhibition, % at 20 µM; recombinant SENP8; 0.64% of 360,000 active; Sentrin-specific protease 8 (Homo sapiens), Q96LD8; in the data active means inhibition mostly above about 40%, no sharp cut-off; inactive means mostly below about 27%
# SENP1 FRET inh = human SENP1 catalytic domain inhibitors, primary screen, biochemical, FRET, uHTS; recombinant SENP1 catalytic domain, CyPet-SUMO1-YPet FRET cleavage; inhibition, % at 10 µM; 0.21% of 360,000 active; AID 624204, 2012;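 active means inhibition at least 30% at 10 µM, raw YFP signal under a set limit, fluorescence ratio 0.5 to 1.5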;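 further: 0% = enzyme with DMSO and 100% = no enzyme wells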
# Target sequence (Q9P0U3 419-644 limits assumed): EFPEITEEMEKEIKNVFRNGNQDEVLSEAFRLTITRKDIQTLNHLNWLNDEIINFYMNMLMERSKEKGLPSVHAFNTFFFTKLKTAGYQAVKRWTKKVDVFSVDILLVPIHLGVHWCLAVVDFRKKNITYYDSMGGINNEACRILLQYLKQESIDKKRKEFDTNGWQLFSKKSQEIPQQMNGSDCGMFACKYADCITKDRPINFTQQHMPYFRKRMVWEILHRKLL
#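 system = hSENP1 catalytic domain, recombinant | reagent = SFCypet-SUMO1-SFYpet substrate at 25 nM | doses = one dose per compound, 10 µM, 0.5% DMSO | incubation = enzyme reaction for 50 min at room temperature, dark | measured by = FRET, CFP and YFP emission | controls = no-enzyme low, enzyme-DMSO high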
# HSP90 refold inh = HSP90 inhibitors, primary screen, cell lysate, luminescence; 0.91% of 290,000 active; Rabbit reticulocyte lysate, luciferase refolding luminescence, 3 h; inhibition, % at 5.6 µM; AID 1789, 2009;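 active means inhibition above the screen-wide mean plus 3 SD, computed separately per campaign, cut at about 16% in these data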;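 further: 0% = DMSO wells and 100% = 60 µM geldanamycin wells; inhibitors lower the luminescence because luciferase stays unfolded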
# SENP8 block-2 = SENP8 protease inhibitors, primary screen, biochemical, luminescence; Sentrin-specific protease 8 (Homo sapiens), Q96LD8; purified SENP8, Z-RLRGG-aminoluciferin cleavage; inhibition, % at 10 µM; 1.2% of 330,000 active; AID 2540, 2010; in the data active means inhibition above about 50%
# SENP7 block = SENP7 protease inhibitors, primary screen, biochemical, luminescence, uHTS | Sentrin-specific protease 7 (Homo sapiens), Q9BQF6 | recombinant SENP7, Z-RLRGG-aminoluciferin luminescence, 40 min | inhibition, % at 5 µM | 1.5% of 330,000 active | AID 434973, 2010;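 active means inhibition above about 50% at the single test dose, limit read from the data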;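 further: plate controls were DMSO with enzyme for no effect and no enzyme buffer wells for full effect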
# HSP90 confirm = HSP90 inhibitors, confirmation, cell lysate, luminescence | shares compounds with HSP90 refold inh | rabbit reticulocyte lysate, luciferase refolding luminescence, 3 h | inhibition, % at 5.9 µM | 64% of 2,300 active; in the data active means inhibition above about 18%;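 further: 0% = vehicle wells and 100% = reference inhibitor wells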
# luciferase ctr = firefly luciferase inhibitors, HSP90 counter-screen, confirmation, artefact control for HSP90 inhibitor project, biochemical, luminescence, triplicate | shares compounds with HSP90 refold inh | purified native firefly luciferase | inhibition, % at 5.9 µM | 48% of 2,300 active | AID 1847, 2009;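 active means inhibition above the mean inhibition of all tested sample wells plus 3 SD, cut at about 10% in these data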;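 further: 0% = DMSO with luciferase and 100% = wells lacking luciferase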
# SENP8 conf = SENP8 protease inhibitors, retest, confirmation, biochemical, luminescence, single concentration; Recombinant SENP8, Z-RLRGG-aminoluciferin luminescence, 60 min; inhibition, % at 12.5 µM; 40% of 6,200 active; shares compounds with SENP7 block; AID 488912, 2010;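 active means mean inhibition across replicates above about 50%, limit read from the data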
# SENP6 conf = SENP6 protease inhibitors, confirmation, biochemical, luminescence, single concentration | inhibition, % at 12.5 µM | shares compounds with SENP7 block | recombinant SENP6, Z-RLRGG-aminoluciferin luminescence | 58% of 6,200 active | AID 488915, 2010
# SENP7 conf = SENP7 protease inhibitors, retest, confirmation, biochemical, luminescence, single concentration; shares compounds with SENP7 block; recombinant SENP7, Z-RLRGG-aminoluciferin luminescence, 40 min; inhibition, % at 12.5 µM; 69% of 6,200 active
# Casp3 select = caspase-3 protease inhibitors, confirmation, selectivity assay for SENP inhibitor project, biochemical, single concentration; 60% of 6,200 active; inhibition, % at 12.5 µM; AID 488918, 2010; shares compounds with SENP7 block; purified caspase-3, Z-DEVD-aminoluciferin luminescence, 60 min;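 active means mean inhibition above about 50%, limit read from the data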;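 further: plate controls were enzyme with DMSO for no effect and wells without caspase-3 for full effect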
# Luc interf = luminescence interference (SENP counter-screen) | shares compounds with SENP7 block | Pre-incubated SENP8/Z-RLRGG-aminoluciferin, luciferase luminescence interference | inhibition, % at 12.5 µM | 39% of 6,200 active;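 active means mean inhibition above about 50% when retested at one dose, limit read from the data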;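 further: plate controls were DMSO wells with completed reaction for no effect and substrate without enzyme for full effect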
# Active calls of the source: *; / = not tested or not shown.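 How the source made its calls, unless noted: active means mean inhibition above about 50% in the one-dose retest (limit read from the data); inactive means the rest.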
SMILES,SENP6 block,SENP8 block-1,SENP1 FRET inh,HSP90 refold inh,SENP8 block-2,SENP7 block,HSP90 confirm,luciferase ctr,others
CN(C)C(Cc1ccccc1)C(=O)c1ccccc1 (configuration not stated),-1.1,2.0,-19.9,-4.2,1.2,0.9,/,/,
CN1CCN(/N=C/c2c(O)n(C)c(=O)n(C)c2=O)CC1,-3.2,10.5,1.6,-0.8,-0.3,3.3,/,/,
CCOP(=O)(OCC)C(Cc1ccccc1)NC(C)=O (configuration not stated),-20.5,10.7,-0.2,-7.5,-7.8,1.9,/,/,
COc1ccc(N/N=C/c2c(O)n(-c3ccc(C)c(C)c3)c(=O)[nH]c2=O)cc1,0.9,10.6,5.3,18.9*,-1.1,3.6,28.9*,-5.8,
O=C(O)CC1OCC=C2CN3CCC45C6=CC(=O)C(=O)C([N+](=O)[O-])=C6NC4C1C2CC35 (configuration not stated),/,111.7*,19.2,35.0*,/,/,71.6*,-1.7,
Cc1ccc(OCCOc2cccc(C=C3C(=O)NC(=O)NC3=O)c2)c(C)c1,10.2,14.2,2.4,23.4*,-0.9,5.4,39.3*,17.0*,
O=P(Oc1ccccc1)(Oc1ccccc1)N1CCN(c2ccc(F)cc2)CC1,-5.4,7.0,-0.3,-0.4,6.0,-8.2,/,/,
CNC(=O)Oc1cccc2ccccc12,-5.4,-18.3,6.7,4.0,4.4,-7.8,/,/,
O=C(O)CC1OCC=C2CN3CCC45c6ccccc6NC4C1C2CC35 (configuration not stated),-10.3,10.4,-0.3,0.0,-6.2,6.7,/,/,
C=CCn1c(O)c(/C=N/N2CCCCC2c2cccnc2)c(=O)[nH]c1=S (configuration not stated),-5.8,20.0,0.1,-1.7,-3.1,5.7,/,/,
CCOC(=O)c1c(NS(=O)(=O)c2ccccc2)n(CCCOC)c2nc3ccccc3nc12,95.4*,-423.1,-28.0,22.2*,91.4*,95.3*,6.7,-4.2,SENP8 conf=29.0;SENP6 conf=58.3*;SENP7 conf=37.5;Casp3 select=1.2;Luc interf=0.6
COCCCn1c(N)c(C(=O)OCCOC)c2nc3ccccc3nc21,58.3*,-472.5,-108.2,22.1*,59.9*,57.2*,-2.0,-4.1,SENP8 conf=6.7;SENP6 conf=8.7;SENP7 conf=1.0;Casp3 select=-1.9;Luc interf=-1.8
CC(C)(C)c1cc(OC(=O)Cc2ccccc2)ccc1O,3.4,12.4,-0.8,1.6,11.8,-6.6,/,/,
O=C1CC(c2cccnc2)=NN1c1ccccc1,17.4,17.7,0.5,28.1*,1.8,18.0,3.1,0.1,
CCOC(=O)c1c(N)n(CCCOC(=O)c2ccco2)c2nc3ccccc3nc12,15.1,-477.6,-113.8,0.8,21.4,19.8,/,/,
O=C1NC(=O)C(=Cc2cccc(OCCOc3ccccc3)c2)C(=O)N1,5.5,13.8,0.2,3.0,4.8,-1.2,/,/,
CC(C)OC(=O)Cc1ccccc1,-10.7,15.4,2.1,/,2.4,3.0,/,/,
Cc1nc2c(=O)n(C)c(=O)nc-2n(C)n1,86.9*,131.7*,48.8*,77.8*,96.4*,96.0*,79.9*,83.5*,
CNC(=O)Oc1ccc(-c2cn3cc(C)ccc3n2)cc1,81.0*,-300.4,2.1,55.7*,66.6*,79.3*,67.9*,51.7*,
CCOC(=O)c1c(C)[nH]c(C)c1C(=O)C(Cc1ccccc1)N(C)C (configuration not stated),0.8,6.5,-1.3,22.1*,-2.2,3.1,-0.9,-5.9,
COc1ccc2nc(NC3=NCCN3)sc2c1,46.4,-0.6,0.0,-1.3,5.2,25.8,/,/,
COc1ccccc1-n1c(-c2cccs2)nc2ccccc2c1=O,-14.2,1.5,-0.6,17.3*,-8.6,-3.2,-0.2,-10.4,
CN1CCN2c3ccc(N)cc3CC3(C(=O)NC(=O)NC3=O)C2C1 (configuration not stated),/,11.0,4.7,20.2*,/,/,-1.2,-15.3,
Cc1ccc(-n2c(O)c(/C=N/Nc3ccccc3)c(=O)[nH]c2=O)cc1C,-3.5,/,/,1.5,-11.7,-10.7,/,/,
CC(C)(C)c1ccc(O)c(N=Cc2c(O)ccc3ccccc23)c1,22.7,14.7,-26.4,29.8*,6.7,10.2,30.2*,-5.6,
Cc1cc(OCC(=O)N2CCC(C(=O)O)(c3ccccc3)CC2)c2c(C)c(C)c(=O)oc2c1,-21.1,-194.4,-0.8,-3.0,-15.1,6.6,/,/,
COc1ccccc1-n1c(-c2ccccc2)nc2ccccc2c1=O,-5.7,0.7,0.9,-2.0,-5.9,9.1,/,/,
CCOc1cc(/C=C2\C(=O)NC(=O)N(CCc3ccc(F)cc3)C2=O)ccc1O,15.6,28.5,-12.4,38.0*,3.0,4.3,6.7,7.8,
CN1CCN(c2cccc3c2C(=O)c2ccccc2C3=O)CC1,/,23.3,1.1,19.0*,/,/,20.2*,1.5,
CCOP(=S)(NN(Cc1ccccc1)C(=O)c1ccccc1)OCC,-7.5,6.9,2.1,42.3*,1.2,9.0,5.0,-0.2,

# From PubChem BioAssay
